Where a name gives a salt, the structure may show the parent alone.
How the values were obtained:
[1] = tested on: HeLa; test: Cytotoxicity against human HeLa cells assessed as inhibition of cell viability after 48 hrs by MTT assay; assay type: functional, cell-based
Method in brief: (§1)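 Cells were seeded at 2.5‒5 x 10^3 per well in DMEM or RPMI with 10% FBS and grown 24 h at 37 °C under CO2. Compounds diluted in medium were added alongside vehicle control for 48 h. MTT (0.5 mg/mL) was added for 4 h, formazan dissolved in DMSO and absorbance read at 570 nm. IC50 is the concentration giving 50% loss of viability; mean ± SD of three experiments, each in triplicate.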

[2] = tested on: NCI-H460; test: Cytotoxicity against human NCI-H460 cells assessed as inhibition of cell viability after 48 hrs by MTT assay; assay type: functional, cell-based; conditions: NCI-H460, 48 h; method in brief: as §1
[3] = tested on: NCI-H460; test: Potency index, ratio of curcumin IC50 to test compound IC50 for human NCI-H460 cells; assay type: functional
[4] = tested on: HGC-27; test: Cytotoxicity against human HGC27 cells assessed as inhibition of cell viability after 48 hrs by MTT assay; assay type: functional, cell-based; conditions: HGC-27, 48 h; method in brief: as §1
[5] = tested on: PC-3; test: Potency index, ratio of curcumin IC50 to test compound IC50 for human PC3 cells; assay type: functional
[6] = tested on: DU-145; test: Potency index, ratio of curcumin IC50 to test compound IC50 for human DU145 cells; assay type: functional
[7] = tested on: PC-3; test: Cytotoxicity against human PC3 cells assessed as inhibition of cell viability after 48 hrs by MTT assay; assay type: functional, cell-based; conditions: PC-3, 48 h; method in brief: as §1
[8] = tested on: 4T1; test: Cytotoxicity against mouse 4T1 cells assessed as inhibition of cell viability after 48 hrs by MTT assay; assay type: functional, cell-based; conditions: 4T1, 48 h; method in brief: as §1
[9] = tested on: DU-145; test: Cytotoxicity against human DU145 cells assessed as inhibition of cell viability after 48 hrs by MTT assay; assay type: functional, cell-based; conditions: DU-145, 48 h; method in brief: as §1

SMILES	IC50 [1]	IC50 [2]	Ratio IC50 [3]	IC50 [4]	Ratio IC50 [5]	Ratio IC50 [6]	IC50 [7]	IC50 [8]	IC50 [9]
COc1ccc(OC)c(/C=C/C(=O)/C=C/c2nc3ccccn3c2-c2ccccc2)c1	5.51 µM	4.01 µM	4.3	7.08 µM	6.1	9.8	3.03 µM	3.38 µM	3.38 µM
CC[C@]1(O)C[C@H]2CN(CCc3c([nH]c4ccccc34)[C@@](C(=O)OC)(c3cc4c(cc3OC)N(C=O)[C@H]3[C@@](O)(C(=O)OC)[C@H](OC(C)=O)[C@]5(CC)C=CCN6CC[C@]43[C@@H]65)C2)C1 [VINCRISTINE SULFATE]									71.8 µM
COc1ccc(/C=C/C(=O)/C=C/c2nc3ccccn3c2-c2cccc(OC)c2)cc1	> 10 µM	> 10 µM		> 10 µM			> 10 µM	> 10 µM	> 10 µM
COc1ccc(/C=C/C(=O)/C=C/c2nc3ccccn3c2-c2ccc(F)c(F)c2)cc1	> 10 µM	> 10 µM		> 10 µM			> 10 µM	> 10 µM	> 10 µM
COc1ccc(/C=C/C(=O)/C=C/c2nc3ccccn3c2-c2ccc(F)c(F)c2)c(OC)c1	8.41 µM	9.53 µM	1.8	10.3 µM	2.1	3.9	8.94 µM	9.72 µM	8.46 µM
COc1cccc(-c2c(/C=C/C(=O)/C=C/c3ccc(OC)c(OC)c3)nc3ccccn23)c1	> 10 µM	> 10 µM		> 10 µM			> 10 µM	> 10 µM	> 10 µM
COc1cccc(-c2c(/C=C/C(=O)/C=C/c3ccc(OC)cc3OC)nc3ccccn23)c1	> 10 µM	> 10 µM		> 10 µM			> 10 µM	> 10 µM	> 10 µM
COc1ccc(-c2c(/C=C/C(=O)/C=C/c3ccc(OC)cc3OC)nc3ccccn23)cc1	> 10 µM	> 10 µM		> 10 µM			> 10 µM	> 10 µM	> 10 µM
COc1ccc(-c2c(/C=C/C(=O)/C=C/c3ccc(OC)c(OC)c3)nc3ccccn23)cc1	6.66 µM	4.28 µM	4	7.84 µM	5.1	8.3	3.64 µM	5.61 µM	4 µM
COc1cc(OC)c(/C=C/C(=O)/C=C/c2nc3ccccn3c2-c2ccccc2)c(OC)c1	> 10 µM	> 10 µM		> 10 µM			> 10 µM	> 10 µM	> 10 µM
COc1cc(OC)c(OC)cc1/C=C/C(=O)/C=C/c1nc2ccccn2c1-c1ccccc1	1.67 µM	2.84 µM	6	5.38 µM	6.8	8.9	2.75 µM	1.68 µM	3.71 µM
COc1ccc(-c2c(/C=C/C(=O)/C=C/c3cc(OC)ccc3OC)nc3ccccn23)cc1	> 10 µM	> 10 µM		> 10 µM			> 10 µM	> 10 µM	> 10 µM
COc1ccc(-c2c(/C=C/C(=O)/C=C/c3cc(OC)c(OC)cc3OC)nc3ccccn23)cc1	9.41 µM	5.52 µM	3.1	8.77 µM	2.6	5.9	7.24 µM	4.69 µM	5.63 µM
COc1ccc(/C=C/C(=O)/C=C/c2nc3ccccn3c2-c2ccc(OC)cc2)cc1	> 10 µM	> 10 µM		> 10 µM			> 10 µM	> 10 µM	> 10 µM
COc1cccc(-c2c(/C=C/C(=O)/C=C/c3cc(OC)ccc3OC)nc3ccccn23)c1	> 10 µM	> 10 µM		> 10 µM			> 10 µM	> 10 µM	> 10 µM
COc1ccc(OC)c(/C=C/C(=O)/C=C/c2nc3ccccn3c2-c2ccc(F)c(F)c2)c1	4.93 µM	3.11 µM	5.5	6.35 µM	6.6	7.9	2.84 µM	3.27 µM	4.19 µM
COc1ccc(/C=C/C(=O)/C=C/c2nc3ccccn3c2-c2ccccc2)cc1OC	> 10 µM	> 10 µM		> 10 µM			> 10 µM	> 10 µM	> 10 µM
COc1ccc(/C=C/C(=O)/C=C/c2nc3ccccn3c2-c2ccccc2)c(OC)c1	> 10 µM	> 10 µM		> 10 µM			> 10 µM	> 10 µM	> 10 µM
COc1cc(/C=C/C(=O)CC(=O)/C=C/c2ccc(O)c(OC)c2)ccc1O [CURCUMIN]							18.7 µM		
COc1ccc(/C=C/C(=O)/C=C/c2nc3ccccn3c2-c2ccccc2)cc1	> 10 µM	> 10 µM		> 10 µM			> 10 µM	> 10 µM	> 10 µM
COc1ccc(/C=C/C(=O)/C=C/c2nc3ccccn3c2-c2ccc(F)c(F)c2)cc1OC	5.58 µM	3.01 µM	5.7	3.38 µM	3.4	6.8	5.43 µM	3.45 µM	4.87 µM

Reference: ChEMBL document CHEMBL4251576, “Synthesis and biological evaluation of curcumin inspired imidazo[1,2-a]pyridine analogues as tubulin polymerization inhibitors” (Eur J Med Chem, 2018)
